The text below walks through data of ChEMBL document CHEMBL4038305, “Benzoxaborole Antimalarial Agents. Part 5. Lead Optimization of Novel Amide Pyrazinyloxy Benzoxaboroles and Identification of a Preclinical Candidate” (J Med Chem, 2017).

Data set [1] relates to Plasmodium berghei. Briefly: Antimalarial activity against Plasmodium berghei infected in Swiss Webster mouse assessed as mouse survival rate at 11 mg/kg administered once daily via oral gavage for 4 consecutive days beginning 1 hr after infection measured on day 12 post infection relative to control. It is filed as functional. The method, boiled down: (§1)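 Mice given an intraperitoneal injection of P. berghei-infected erythrocytes taken from a previously infected animal. Oral dosing once daily for 4 consecutive days, starting 1 h after infection. Vehicle: polyethylene glycol 300/propylene glycol/water (weight ratio 55/25/20). Percent survival recorded daily from day 4 to day 20. Chloroquine 30 mg/kg and vehicle-only groups served as controls.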

Data set [2] concerns Plasmodium berghei. Briefly: Antimalarial activity against Plasmodium berghei infected in Swiss Webster mouse assessed as mouse survival rate at 11 mg/kg administered once daily via oral gavage for 4 consecutive days beginning 1 hr after infection measured on day 13 post infection relative to control. It is filed as functional. The method, boiled down:
as §1

The subject of data set [3] is Plasmodium berghei. Briefly: Antimalarial activity against Plasmodium berghei infected in Swiss Webster mouse assessed as mouse survival rate at 11 mg/kg administered once daily via oral gavage for 4 consecutive days beginning 1 hr after infection measured on day 11 post infection relative to control. The format is functional. Put shortly: as §1
The test system of data set [4] is Plasmodium berghei. Put plainly: Antimalarial activity against Plasmodium berghei infected in Swiss Webster mouse assessed as mouse survival rate at 100 mg/kg administered once daily via oral gavage for 4 consecutive days beginning 1 hr after infection measured on day 19 post infection relative to control. The format is functional. Put shortly: as §1
The subject of data set [5] is Plasmodium berghei. Briefly: Antimalarial activity against Plasmodium berghei infected in Swiss Webster mouse assessed as mouse survival rate at 0.3 mg/kg administered once daily via oral gavage for 4 consecutive days beginning 1 hr after infection measured on day 6 post infection relative to control. It is filed as functional. The method, boiled down:
as §1

Data set [6] concerns Plasmodium berghei. Put plainly: Antimalarial activity against Plasmodium berghei infected in Swiss Webster mouse assessed as mouse survival rate at 3 mg/kg administered once daily via oral gavage for 4 consecutive days beginning 1 hr after infection measured on day 5 post infection relative to control. The format is functional. Put shortly:
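P. berghei-infected erythrocytes taken from a previously infected mouse were injected intraperitoneally. Oral dosing, once daily for 4 consecutive days, began 1 h after infection, in polyethylene glycol 300/propylene glycol/water (55/25/20 by weight). Chloroquine at 30 mg/kg was the positive control, with a vehicle-only group. Percent survival was recorded daily from day 4 to day 20.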

Data set [7] has as its system Plasmodium berghei. Put plainly: Antimalarial activity against Plasmodium berghei infected in Swiss Webster mouse assessed as mouse survival rate at 0.3 mg/kg administered once daily via oral gavage for 4 consecutive days beginning 1 hr after infection measured on day 5 post infection relative to control. It is filed as functional. The method, boiled down: as §1
Data set [8] concerns Salmonella typhimurium. Briefly: Genotoxicity in Salmonella typhimurium TA1535 assessed as number of revertants per plate at 5 ug/plate in presence of rat liver S9 fraction by Ames test (reference value: 10). The format is toxicity. The conditions noted are these: salmonella enterica subsp. enterica serovar typhimurium.
Data set [9] has as its system Rattus norvegicus. Briefly: Genotoxicity in rat assessed as micronucleated polychromatic erythrocytes in bone marrow at 2000 mg/kg administered via oral gavage measured after 24 hrs post dose by micronucleus assay (reference value: 0.07 +/- 0.05%). The format is toxicity, organism-based. To be noted: in vivo.
In data set [10] the test system is Salmonella typhimurium. Briefly: Genotoxicity in Salmonella typhimurium TA1537 assessed as number of revertants per plate at 500 ug/plate in presence of rat liver S9 fraction by Ames test (reference value: 11 +/- 4). The format is toxicity. The conditions noted are these: salmonella enterica subsp. enterica serovar typhimurium.
The test system of data set [11] is Salmonella typhimurium. Briefly: Genotoxicity in Salmonella typhimurium TA1537 assessed as number of revertants per plate at 1.5 ug/plate in presence of rat liver S9 fraction by Ames test (reference value: 11 +/- 4). The format is toxicity. The conditions noted are these: salmonella enterica subsp. enterica serovar typhimurium.
In data set [12] the test system is Salmonella typhimurium. Briefly: Genotoxicity in Salmonella typhimurium TA1535 assessed as number of revertants per plate at 1500 ug/plate in presence of rat liver S9 fraction by Ames test (reference value: 10). The format is toxicity. The conditions noted are these: salmonella enterica subsp. enterica serovar typhimurium.
Data set [13] can be described thus: Volume of distribution at steady state in Beagle dog at 5 mg/kg, iv by HPLC/MS analysis. It is filed as ADME, organism-based, Canis lupus familiaris. To be noted: in vivo, read-out: Vdss.
The test system of data set [14] is Salmonella typhimurium. Put plainly: Genotoxicity in Salmonella typhimurium TA98 assessed as number of revertants per plate at 15 ug/plate in absence of rat liver S9 fraction by Ames test (reference value: 14 +/- 6). The format is toxicity. The conditions noted are these: salmonella enterica subsp. enterica serovar typhimurium. In general terms: In the Ames test, an excess of revertant colonies over the control signals mutagenicity.

The subject of data set [15] is Rattus norvegicus. Briefly: Genotoxicity in rat assessed as micronucleated polychromatic erythrocytes in bone marrow at 2000 mg/kg administered via oral gavage measured after 48 hrs post dose by micronucleus assay (reference value: 0.10 +/- 0.01%). To be noted: in vivo. The format is toxicity, organism-based.
Data set [16] relates to Salmonella typhimurium. Briefly: Genotoxicity in Salmonella typhimurium TA1537 assessed as number of revertants per plate at 1.5 ug/plate in absence of rat liver S9 fraction by Ames test (reference value: 19 +/- 9). It is filed as toxicity. To be noted: salmonella enterica subsp. enterica serovar typhimurium.
Data set [17] deals with Salmonella typhimurium. Put plainly: Genotoxicity in Salmonella typhimurium TA100 assessed as number of revertants per plate at 150 ug/plate in presence of rat liver S9 fraction by Ames test (reference value: 141 +/- 1). The conditions noted are these: salmonella enterica subsp. enterica serovar typhimurium. It is filed as toxicity.
The test system of data set [18] is Plasmodium falciparum. Put plainly: Antimalarial activity against Plasmodium falciparum T9/94 infected in human erythrocytes assessed as reduction in [3H]-hypoxanthine incorporation preincubated for 24 hrs followed by [3H]-hypoxanthine addition measured after 24 hrs by scintillation counting method. The format is functional, cell-based.
In data set [19] the test system is Salmonella typhimurium. Put plainly: Genotoxicity in Salmonella typhimurium TA100 assessed as number of revertants per plate at 500 ug/plate in absence of rat liver S9 fraction by Ames test (reference value: 154 +/- 9). The conditions noted are these: salmonella enterica subsp. enterica serovar typhimurium. The format is toxicity.
The nature of data set [20]: Cmax in Sprague-Dawley rat plasma at 5 mg/kg, po via gavage by HPLC/MS analysis. It is filed as ADME, organism-based. Also on record: dose 5 mg/kg, route oral. The method, boiled down:
(§2)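 Female CD-1 mice, male SD rats and beagle dogs received 5 mg/kg either iv or by oral gavage. Vehicle was PEG 300/propylene glycol/water (55/25/20, pH 6). Blood was sampled and drug measured by HPLC-MS/MS.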

Data set [21] deals with Salmonella typhimurium. Briefly: Genotoxicity in Salmonella typhimurium TA100 assessed as number of revertants per plate at 50 ug/plate in presence of rat liver S9 fraction by Ames test (reference value: 141 +/- 1). It is filed as toxicity. The conditions noted are these: salmonella enterica subsp. enterica serovar typhimurium.
The subject of data set [22] is Plasmodium falciparum. Briefly: Antimalarial activity against Plasmodium falciparum TM90C2B infected in human erythrocytes assessed as reduction in [3H]-hypoxanthine incorporation preincubated for 24 hrs followed by [3H]-hypoxanthine addition measured after 24 hrs by scintillation counting method. The format is functional, cell-based.
In data set [23] the test system is Plasmodium falciparum. Put plainly: Antimalarial activity against intraerythrocytic stage of Plasmodium falciparum assessed as time required for maximal killing effect at 100 times IC50 preincubated for 24 hrs followed by [3H]-hypoxanthine addition measured after 24 hrs by scintillation counting method. It is filed as functional. Put shortly: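 In vitro P. falciparum parasite reduction ratio assay run at 10×, 30× and 100× IC50. Derived parameters: lag phase (time to maximal killing), PRR (parasites killed per life cycle) and PCT99.9% (time to clear 99.9% of the initial parasite population).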

A further data set relates to Lymphocyte. Briefly: Genotoxicity in human lymphocytes assessed as increase in frequency of micronucleated cells at 160 ug/mL after 28 hrs in absence of rat liver S9 fraction by micronucleus assay (reference value: 0.74%). The format is toxicity, cell-based.
Data set [24] deals with Salmonella typhimurium. Put plainly: Genotoxicity in Salmonella typhimurium TA100 assessed as number of revertants per plate at 150 ug/plate in absence of rat liver S9 fraction by Ames test (reference value: 154 +/- 9). It is filed as toxicity. The conditions noted are these: salmonella enterica subsp. enterica serovar typhimurium.
For data set [25], the system named is Salmonella typhimurium. Briefly: Genotoxicity in Salmonella typhimurium TA100 assessed as number of revertants per plate at 5 ug/plate in presence of rat liver S9 fraction by Ames test (reference value: 141 +/- 1). It is filed as toxicity. The conditions noted are these: salmonella enterica subsp. enterica serovar typhimurium.
A short description of data set [26]: Clearance in Sprague-Dawley rat at 5 mg/kg, iv by HPLC/MS analysis. The format is ADME, organism-based. To be noted: in vivo. Put shortly: as §2
Data set [27] is described as follows: AUC in rat at 2000 mg/kg administered via oral gavage. To be noted: in vivo. The format is ADME, organism-based.

pIC50: −log10 of the molar value.

What is called pIC50 is the negative decadic logarithm of the IC50, by convention in mol/L. The Cmax is the peak of the concentration-time curve. By clearance is commonly meant the rate of elimination divided by the concentration. Read a high clearance as a high capacity for elimination. Broadly, the AUC is concentration integrated over time. Lower therefore signals less exposure.

In the case of `Cc1c(Oc2cnc(C(=O)N3CC(O)(C(C)C)C3)cn2)ccc2c1B(O)OC2`, the survival at 11 mg/kg in the data set on Plasmodium berghei [1], with Plasmodium berghei [2] and with Plasmodium berghei [3] was 20% in each case. Besides, in the data set on Plasmodium berghei [4], the survival at 100 mg/kg was determined as 80%.
Consider `Cc1c(Oc2cnc(C(=O)NC(C)CO)cn2)ccc2c1B(O)OC2` (stereo not drawn), for which the survival at 0.3 mg/kg in the data set with Plasmodium berghei [5] and with Plasmodium berghei [7] was 20% in each case. In the data set on Plasmodium berghei [6], the survival at 3 mg/kg came to 60%.
For the molecule `Cc1c(Oc2cnc(C(=O)N3CC(C)(O)C3)cn2)ccc2c1B(O)OC2`, the Activity worked out at 16 with Salmonella typhimurium [8]; 0.09% with Rattus norvegicus [9]; 17 with Salmonella typhimurium [10]; 12 in the data set on Salmonella typhimurium [11]; 10 in the data set on Salmonella typhimurium [12]; 15 in the data set with Salmonella typhimurium [14]. Further, the Activity is recorded as 0.1% in the data set on Rattus norvegicus [15]; 15 in the data set with Salmonella typhimurium [16]; 154 with Salmonella typhimurium [17]; 155 in the data set with Salmonella typhimurium [19]; 136 in the data set on Salmonella typhimurium [21]; 0.89% in the data set with Lymphocyte. Also, the Activity in the data set on Salmonella typhimurium [24] is recorded as 148; with Salmonella typhimurium [25] it was 128. Further, the Vd in data set [13] worked out at 0.29 L/kg. The pIC50 in the data set with Plasmodium falciparum [18] was 7.27; with Plasmodium falciparum [22], 7.22. The concentration in data set [20] peaked (Cmax) at 1700 ng/mL. Moreover, the Time in the data set on Plasmodium falciparum [23] turned out to be 0 h. Further, in data set [26], the clearance was 3.88 mL/min/kg. In addition, the AUC in data set [27] amounted to 742 µg·h/mL.
